Measurements taken from ChEMBL document CHEMBL4837261, “Optimization of TopoIV Potency, ADMET Properties, and hERG Inhibition of 5-Amino-1,3-dioxane-Linked Novel Bacterial Topoisomerase Inhibitors: Identification of a Lead with In Vivo Efficacy against MRSA” (J Med Chem, 2021).
Values after ≈ are worked out from the molar mass of the structure shown. Active and inactive are the calls of the source. The calls are words filed in the database; no cut-off is given here.

How the values were obtained:
[1] = system: Staphylococcus aureus; experiment: Antibacterial activity against methicillin-resistant Staphylococcus aureus USA300 by CLSI method; type: functional
[2] = target: Topoisomerase IV (Staphylococcus aureus, UniProt P0C1S7+P0C1U9); experiment: Inhibition of Staphylococcus aureus topoisomerase IV decatenation activity using kDNA as substrate by ethidium bromide/bromophenol blue staining based agarose gel electrophoresis analysis; type: protein-complex assay
[3] = system: Staphylococcus aureus; experiment: Antibacterial activity against Staphylococcus aureus harbouring GyrA D83N mutant by CLSI method; type: functional
[4] = system: Staphylococcus aureus; experiment: Antibacterial activity against cystic fibrosis isolate Staphylococcus aureus by CLSI method; type: functional
[5] = system: Staphylococcus aureus; experiment: Antibacterial activity against Staphylococcus aureus 3527 by CLSI method; type: functional
[6] = target: DNA gyrase (Staphylococcus aureus, UniProt P0A0K8+P20831); experiment: Inhibition of Staphylococcus aureus Gyrase supercoiling activity assessed as reduction in supercoiling pBR322 DNA by measuring relaxation by bromophenol blue staining based TAE gel method; type: protein-complex assay
[7] = system: K562; experiment: Growth inhibition of log-phase human K562 cells incubated for 48 hrs by NBTI cell counting analysis; type: functional, cell-based; settings: k562
[8] = system: Staphylococcus aureus; experiment: Antibacterial activity against Staphylococcus aureus ATCC 29213 by CLSI method; type: functional
[9] = Growth inhibition of human K/VP.5 cells incubated for 48 hrs by NBTI cell counting analysis; type: functional; settings: K562, 48 h
[10] = Metabolic stability in CD1 mouse liver microsomes assessed as intrinsic clearance at 2 uM measured up to 120 mins by LC-MS/MS analysis; type: ADME, Microsome; settings: 2 h
[11] = Metabolic stability in CD1 mouse liver microsomes assessed as half life at 2 uM measured up to 120 mins by LC-MS/MS analysis; type: ADME, Microsome
[12] = system: Acinetobacter baumannii; experiment: Antibacterial activity against Acinetobacter baumannii by CLSI method; type: functional
[13] = system: Bacillus anthracis; experiment: Antibacterial activity against Bacillus anthracis by CLSI method; type: functional
[14] = system: Staphylococcus aureus; experiment: Antibacterial activity against Staphylococcus aureus by CLSI method; type: functional
How it was run: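 MICs were determined by broth microdilution per CLSI guidelines, in triplicate at minimum. Strains were S. aureus ATCC 29213, MRSA USA300 and a cystic fibrosis respiratory isolate, and ranges are given where seen.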

[15] = system: Streptococcus pneumoniae; experiment: Antibacterial activity against Streptococcus pneumoniae by CLSI method; type: functional
[16] = target: DNA gyrase (Staphylococcus aureus, UniProt P0A0K8+P20831, D83N); experiment: Inhibition of Staphylococcus aureus DNA Gyrase D83N mutant assessed as reduction in supercoiling pBR322 DNA by measuring relaxation by bromophenol blue staining based TAE gel method
[17] = system: Enterococcus sp.; experiment: Antibacterial activity against Enterococcus sp. by CLSI method; type: functional
[18] = target: T1, DNA gyrase (Staphylococcus aureus) (UniProt P0A0K8+P20831); experiment: Inhibition of Staphylococcus aureus DNA Gyrase assessed as reduction in supercoiling pBR322 DNA by measuring induction of double strand breaks at 200 uM by ethidium bromide staining based agarose gel electrophoresis; type: protein-complex assay
[19] = target: T1, DNA gyrase (Staphylococcus aureus); experiment: Inhibition of Staphylococcus aureus DNA Gyrase assessed as reduction in supercoiling pBR322 DNA by measuring induction of single strand breaks at 100 uM by ethidium bromide staining based agarose gel electrophoresis; type: protein-complex assay
[20] = Half life in ICR (CD-1) mouse at 10 mg/kg, iv measured up to 1440 mins by LC-MS/MS analysis; type: ADME, organism-based; settings: in vivo
How it was run: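 Male ICR (CD-1) mice, 22 ± 2 g, given the free base in DMSO/Solutol HS-15/0.9% NaCl (5/5/90, v/v/v), IV at 10 mg/kg or PO at 50 mg/kg; 24 mice per route, three per timepoint. Plasma was taken by cardiac puncture at 3–1440 min (IV) or 10–1440 min (PO), measured by LC-MS/MS, and parameters were derived by noncompartmental analysis.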

[21] = target: Voltage-gated inwardly rectifying potassium channel KCNH2 (Homo sapiens, UniProt Q12809); experiment: Inhibition of human ERG
How it was run: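 hERG channel inhibition was measured on the IonWorks Barracuda automated patch system. IC50 came from eight-point concentration–response curves with four replicates per concentration.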

Voltage-gated inwardly rectifying potassium channel KCNH2, sequence (Q12809 whole entry): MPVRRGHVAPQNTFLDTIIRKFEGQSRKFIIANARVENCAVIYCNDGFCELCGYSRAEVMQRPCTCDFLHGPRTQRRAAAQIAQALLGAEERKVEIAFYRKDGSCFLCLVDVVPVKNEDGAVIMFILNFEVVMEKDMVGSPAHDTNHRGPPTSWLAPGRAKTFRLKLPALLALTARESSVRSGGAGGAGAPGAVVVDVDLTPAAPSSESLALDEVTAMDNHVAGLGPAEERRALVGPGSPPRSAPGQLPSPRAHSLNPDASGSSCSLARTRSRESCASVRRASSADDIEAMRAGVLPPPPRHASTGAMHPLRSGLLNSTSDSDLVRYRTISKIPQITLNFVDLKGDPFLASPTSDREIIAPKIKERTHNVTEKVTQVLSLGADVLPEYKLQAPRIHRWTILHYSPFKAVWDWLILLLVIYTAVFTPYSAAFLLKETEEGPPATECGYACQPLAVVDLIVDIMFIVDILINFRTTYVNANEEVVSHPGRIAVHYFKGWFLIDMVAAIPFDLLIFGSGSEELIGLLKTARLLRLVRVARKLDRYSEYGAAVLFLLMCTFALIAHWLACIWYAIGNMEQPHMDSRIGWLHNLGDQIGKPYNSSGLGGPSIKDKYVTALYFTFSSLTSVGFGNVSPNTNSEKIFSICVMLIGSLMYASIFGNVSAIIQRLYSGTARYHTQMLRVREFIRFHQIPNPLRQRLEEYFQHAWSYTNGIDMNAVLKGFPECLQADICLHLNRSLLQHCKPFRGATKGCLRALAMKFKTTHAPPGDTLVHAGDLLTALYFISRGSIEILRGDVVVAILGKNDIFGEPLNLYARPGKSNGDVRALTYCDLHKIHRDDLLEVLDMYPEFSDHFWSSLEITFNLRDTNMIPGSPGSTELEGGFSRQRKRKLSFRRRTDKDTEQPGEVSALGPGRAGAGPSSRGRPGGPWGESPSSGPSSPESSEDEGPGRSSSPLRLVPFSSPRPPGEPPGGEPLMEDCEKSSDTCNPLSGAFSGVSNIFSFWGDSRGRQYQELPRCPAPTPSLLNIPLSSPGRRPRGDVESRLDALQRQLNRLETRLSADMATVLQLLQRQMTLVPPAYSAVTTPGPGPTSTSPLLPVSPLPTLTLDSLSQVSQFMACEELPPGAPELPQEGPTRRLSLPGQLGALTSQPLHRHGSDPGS

Row | SMILES | MIC [1] [µg/mL] | MIC [3] [µg/mL] | MIC [4] [µg/mL] | MIC [5] [µg/mL] | MIC [8] [µg/mL] | intrinsic clearance (CLint) [10] [µL/min/mg] | half-life at 2 µM [11] [min] | other results
1 | COc1ccc2ncc(F)c(C(O)C[C@H]3OC[C@H](NCc4ccc5c(n4)NC(=O)CO5)CO3)c2c1 (mixture of isomers) | 0.25 (≈ 0.516 µM) | 4 (≈ 8.26 µM) | 0.5 (≈ 1.03 µM) | ≤ 0.5 | 0.5 (≈ 1.03 µM) | – | – | IC50 [2]: 2600 nM; IC50 [6]: 520 nM; IC50 [7]: Not Active; IC50 [9]: > 50000 nM
2 | COc1ccc2nccc(CCN3CCC(NCc4ccc5c(c4)OCCO5)CC3)c2c1 | – | – | – | – | – | 1940 | 2.81 | –
3 | COc1ccc2nccc(CCN3CCC(NCc4cc5c(cn4)OCCO5)CC3)c2c1 | – | – | – | – | – | 2150 | 2.54 | –
4 | COc1ccc2ncc(F)c(C[C@H](O)[C@H]3OC[C@H](NCc4ccc5c(c4)OCCO5)CO3)c2n1 | 0.125 (≈ 0.265 µM) | 4 (≈ 8.48 µM) | 0.125 (≈ 0.265 µM) | 0.125 (≈ 0.265 µM) | 0.125 (≈ 0.265 µM) | – | – | MIC50 [12]: 16 µg/mL (≈ 33.9 µM); IC50 [2]: 380 nM; MIC50 [13]: 1 µg/mL (≈ 2.12 µM); MIC90 [13]: 4 µg/mL (≈ 8.48 µM); IC50 [6]: 60 nM; MIC50 [14]: 0.06 µg/mL (≈ 0.127 µM); IC50 [9]: 30500 nM; MIC50 [15]: 0.5 µg/mL (≈ 1.06 µM); IC50 [16]: 2700 nM; MIC50 [17]: 0.06 µg/mL (≈ 0.127 µM)
5 | O=c1ccc2ncc(=O)n3c2n1C[C@H]3CN1CCC(NCc2cc3c(cn2)OCCC3)CC1 [GEPOTIDACIN] | 0.25 (≈ 0.557 µM) | 8 (≈ 17.8 µM) | 0.25 (≈ 0.557 µM) | 0.25 (≈ 0.557 µM) | 0.25 (≈ 0.557 µM) | – | – | Activity [18]: Active; Activity [19]: Active
6 | COc1ccc2ncc(F)c(C[C@H](O)[C@@H]3CC[C@@H](NCc4cc5c(nn4)OCCS5)CO3)c2n1 | – | – | – | – | – | – | – | half-life [20]: 18.6 min
7 | COc1ccc2ncc(F)c(CC[C@H]3OC[C@H](NCc4ccc5c(c4)OCCO5)CO3)c2n1 | – | – | – | – | – | 2240 | 2.43 | IC50 [21]: 23000 nM
